Laboratory results: ChEMBL document CHEMBL4715736, “Identification of anticancer agents based on the thieno[2,3-b]pyridine and 1H-pyrazole molecular scaffolds” (2016)

Tests used:
Type in all cases: functional
HCC 2998 [1] = experiment: Growth inhibition of human HCC 2998 cells assessed as cell growth at 100 uM incubated for 48 hrs by sulforhodamine B assay relative to control; conditions: read-out: Activity
Procedure, shortened: (§1)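 NCI Developmental Therapeutics Program NCI60 panel. Compounds that were active in the 10 µM one-dose screen went on to dose–response testing. Growth at each concentration is expressed relative to untreated control (100%). GI50 (concentration giving 50% of maximal inhibition of proliferation) and TGI (concentration giving total growth inhibition) were derived from the curves.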

UACC-257 [2] = experiment: Growth inhibition of human UACC-257 cells assessed as cell growth at 100 uM incubated for 48 hrs by sulforhodamine B assay relative to control; conditions: read-out: Activity
HCC 2998 [3] = experiment: Growth inhibition of human HCC 2998 cells incubated for 48 hrs by sulforhodamine B assay
SF-295 = experiment: Growth inhibition of human SF-295 cells assessed as cell growth at 0.01 uM incubated for 48 hrs by sulforhodamine B assay relative to control; conditions: read-out: Activity
CAKI-1 = experiment: Growth inhibition of human CAKI-1 cells assessed as cell growth at 100 uM incubated for 48 hrs by sulforhodamine B assay relative to control; conditions: read-out: Activity; procedure, shortened: as §1
UACC-257 [4] = experiment: Growth inhibition of human UACC-257 cells incubated for 48 hrs by sulforhodamine B assay
Procedure, shortened: (§2)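 NCI DTP 60-line human tumour panel. Dose-response curves were run only for ligands active in the initial 10 µM screen. GI50 (concentration giving 50% of maximal inhibition of proliferation) and TGI (concentration giving total growth inhibition) were derived from these curves.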

OVCAR-5 [5] = experiment: Growth inhibition of human OVCAR-5 cells assessed as cell growth at 100 uM incubated for 48 hrs by sulforhodamine B assay relative to control; conditions: read-out: Activity
MOLT-4 = experiment: Growth inhibition of human MOLT-4 cells incubated for 48 hrs by sulforhodamine B assay
Procedure, shortened: (§3)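 NCI60 panel at the NCI Developmental Therapeutics Program. Only compounds active in the 10 µM screen went to dose-response testing. GI50, the concentration giving 50% of maximal inhibition of proliferation, and TGI, the concentration giving total growth inhibition, were derived from the dose-response curves.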

A498 [6] = experiment: Growth inhibition of human A498 cells assessed as cell growth at 100 uM incubated for 48 hrs by sulforhodamine B assay relative to control; conditions: read-out: Activity; procedure, shortened: as §1
SNB-75 [7] = experiment: Growth inhibition of human SNB-75 cells incubated for 48 hrs by sulforhodamine B assay; procedure, shortened: as §2
OVCAR-5 [8] = experiment: Growth inhibition of human OVCAR-5 cells assessed as cell growth at 0.1 uM incubated for 48 hrs by sulforhodamine B assay relative to control; conditions: read-out: Activity
A549 = experiment: Growth inhibition of human A549/ATCC cells incubated for 48 hrs by sulforhodamine B assay; procedure, shortened: as §1
SK-MEL-5 = experiment: Growth inhibition of human SK-MEL-5 cells assessed as cell growth at 0.1 uM incubated for 48 hrs by sulforhodamine B assay relative to control; conditions: read-out: Activity
RPMI-8226 = experiment: Growth inhibition of human RPMI-8226 cells assessed as cell growth at 0.1 uM incubated for 48 hrs by sulforhodamine B assay relative to control; conditions: read-out: Activity
MDA-MB-468 = experiment: Growth inhibition of human MDA-MB-468 cells assessed as cell growth at 0.01 uM incubated for 48 hrs by sulforhodamine B assay relative to control; conditions: read-out: Activity
ACHN = experiment: Growth inhibition of human ACHN cells assessed as cell growth at 1 uM incubated for 48 hrs by sulforhodamine B assay relative to control; conditions: read-out: Activity
SR [9] = experiment: Growth inhibition of human SR cells assessed as cell growth at 0.1 uM incubated for 48 hrs by sulforhodamine B assay relative to control; conditions: read-out: Activity
TK-10 = experiment: Growth inhibition of human TK-10 cells assessed as cell growth at 0.1 uM incubated for 48 hrs by sulforhodamine B assay relative to control; conditions: read-out: Activity
MCF7 [10] = experiment: Growth inhibition of human MCF7 cells incubated for 48 hrs by sulforhodamine B assay; procedure, shortened: as §3
KM12 = experiment: Growth inhibition of human KM12 cells assessed as cell growth at 0.1 uM incubated for 48 hrs by sulforhodamine B assay relative to control; conditions: read-out: Activity
HCT-15 = experiment: Growth inhibition of human HCT-15 cells incubated for 48 hrs by sulforhodamine B assay; procedure, shortened: as §3
MCF7 [11] = experiment: Growth inhibition of human MCF7 cells assessed as cell growth at 1 uM incubated for 48 hrs by sulforhodamine B assay relative to control; conditions: read-out: Activity
SR [12] = experiment: Growth inhibition of human SR cells assessed as cell growth at 0.01 uM incubated for 48 hrs by sulforhodamine B assay relative to control; conditions: read-out: Activity
NCI-H226 = experiment: Growth inhibition of human NCI-H226 cells incubated for 48 hrs by sulforhodamine B assay; procedure, shortened: as §3
HOP-92 = experiment: Growth inhibition of human HOP-92 cells assessed as cell growth at 0.1 uM incubated for 48 hrs by sulforhodamine B assay relative to control; conditions: read-out: Activity
Hs-578T = experiment: Growth inhibition of human Hs-578T cells incubated for 48 hrs by sulforhodamine B assay; procedure, shortened: as §3
SNB-75 [13] = experiment: Growth inhibition of human SNB-75 cells assessed as cell growth at 100 uM incubated for 48 hrs by sulforhodamine B assay relative to control; conditions: read-out: Activity
Malme-3M = experiment: Growth inhibition of human Malme-3M cells assessed as cell growth at 0.1 uM incubated for 48 hrs by sulforhodamine B assay relative to control; conditions: read-out: Activity
HOP-62 = experiment: Growth inhibition of human HOP-62 cells assessed as cell growth at 1 uM incubated for 48 hrs by sulforhodamine B assay relative to control; conditions: read-out: Activity
MDA-MB-231 [14] = experiment: Growth inhibition of human MDA-MB-231 cells assessed as cell growth at 100 uM incubated for 48 hrs by sulforhodamine B assay relative to control; conditions: read-out: Activity
A498 [15] = experiment: Growth inhibition of human A498 cells incubated for 48 hrs by sulforhodamine B assay; procedure, shortened: as §1
786-0 = experiment: Growth inhibition of human 786-0 cells assessed as cell growth at 0.01 uM incubated for 48 hrs by sulforhodamine B assay relative to control; conditions: read-out: Activity; procedure, shortened: as §1
MDA-MB-231 [16] = experiment: Growth inhibition of human MDA-MB-231 cells incubated for 48 hrs by sulforhodamine B assay; procedure, shortened: as §3
[17] = read-out: LC50 (the source's name)

Cc1ccc(NC(=O)c2sc3nc4c(cc3c2N)C(=O)CCC4)cc1C
growth at 100 µM (HCC 2998 [1]): 5% | growth at 100 µM (UACC-257 [2]): 35% | GI50 (HCC 2998 [3]): 1.4 µM | TGI (HCC 2998 [3]): > 100 µM | CC50 (HCC 2998 [3]; [17]): > 100 µM | growth at 0.01 µM (SF-295): 91% | growth at 100 µM (CAKI-1): 22% | LC50 (concentration killing 50% of cells) (UACC-257 [4]): > 100 µM | TGI (UACC-257 [4]): > 100 µM | growth at 100 µM (OVCAR-5 [5]): 31% | GI50 (MOLT-4): 6.41 µM | TGI (MOLT-4): 76.2 µM | CC50 (MOLT-4; [17]): > 100 µM | growth at 100 µM (A498 [6]): -17% | GI50 (SNB-75 [7]): 0.183 µM | LC50 (SNB-75 [7]): > 100 µM | TGI (SNB-75 [7]): > 100 µM | growth at 0.1 µM (OVCAR-5 [8]): 87% | GI50 (A549): 0.673 µM | TGI (A549): > 100 µM | CC50 (A549; [17]): > 100 µM | growth at 0.1 µM (SK-MEL-5): 90% | growth at 0.1 µM (RPMI-8226): 97% | growth at 0.01 µM (MDA-MB-468): 95% | growth at 1 µM (ACHN): 46% | growth at 0.1 µM (SR [9]): 108% | growth at 0.1 µM (TK-10): 85% | GI50 (MCF7 [10]): 0.339 µM | TGI (MCF7 [10]): > 100 µM | CC50 (MCF7 [10]; [17]): > 100 µM | growth at 0.1 µM (KM12): 96% | GI50 (HCT-15): 0.486 µM | LC50 (HCT-15): > 100 µM | TGI (HCT-15): > 100 µM | growth at 1 µM (MCF7 [11]): 18% | growth at 0.01 µM (SR [12]): 106% | GI50 (NCI-H226): 22.4 µM | TGI (NCI-H226): > 100 µM | CC50 (NCI-H226; [17]): > 100 µM | growth at 0.1 µM (HOP-92): 72% | GI50 (Hs-578T): 0.356 µM | TGI (Hs-578T): > 100 µM | CC50 (Hs-578T; [17]): > 100 µM | growth at 100 µM (SNB-75 [13]): 10% | growth at 0.1 µM (Malme-3M): 86% | growth at 1 µM (HOP-62): 40% | growth at 100 µM (MDA-MB-231 [14]): 24% | GI50 (A498 [15]): 0.198 µM | CC50 (A498 [15]; [17]): > 100 µM | growth at 0.01 µM (786-0): 98% | GI50 (MDA-MB-231 [16]): 1.51 µM | TGI (MDA-MB-231 [16]): > 100 µM | CC50 (MDA-MB-231 [16]; [17]): > 100 µM
